# Out of some 360,000 compounds screened, about 3,600 (1%) were called active.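 How the source made its calls: active means activation above the mean activation of all test compounds in the run plus 3 SD (cut at about 38% in these data); inactive means the rest.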 Only a selection was taken, and actives are over-represented in it overall.
# Biological target: Trace amine-associated receptor 1 (Homo sapiens) (UniProt Q96RJ0)
# Assay: activators of TAAR1 calcium mobilization – Fluo-8 calcium fluorescence, CHO RD-HGA16 cells, primary screen (AID 624467)
# Conditions: CHO RD-HGA16 TAAR1, Fluo-8 calcium fluorescence; at 3 µM; hits give high values; vehicle wells 0%, saturating PEA agonist 100%
# Outline: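 Assay system: CHO-derived RD-HGA16 cells with stable Gα16 and human TAAR1; timing: 17-24 h seeding, 75 min 37 °C dye, 30 min RT; read-out: % activation from peak over basal fluorescence ratio, DMSO-to-PEA scaled; measured by: kinetic Fluo-8 calcium fluorescence; benchmarks: low control DMSO, high control PEA (EC100); doses: 3 µM single concentration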
# Chain of Trace amine-associated receptor 1 (Homo sapiens) (Q96RJ0 whole entry, looked up): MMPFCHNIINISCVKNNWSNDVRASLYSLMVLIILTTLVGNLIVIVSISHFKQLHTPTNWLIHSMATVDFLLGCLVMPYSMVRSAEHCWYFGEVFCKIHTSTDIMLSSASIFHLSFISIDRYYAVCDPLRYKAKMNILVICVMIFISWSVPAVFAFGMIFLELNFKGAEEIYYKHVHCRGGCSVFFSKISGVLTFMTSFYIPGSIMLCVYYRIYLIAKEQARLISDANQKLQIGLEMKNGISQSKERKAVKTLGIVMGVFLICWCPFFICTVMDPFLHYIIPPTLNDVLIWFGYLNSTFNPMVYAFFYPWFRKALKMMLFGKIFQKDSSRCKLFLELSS
row,Compound,activation
1,C[C@H]1[C@H](c2ccccc2)Oc2cc(Br)ccc2S(=O)(=O)N1Cc1cccc(F)c1,2.18% (inactive)
2,N#Cc1ccc(OCCCN2CCC(C(O)(c3ccccc3)c3ccccc3)CC2)c(F)c1,51% (active)
3,C#CCN([C@@H](C)C(=O)OCC)S(=O)(=O)c1ccc(Br)cc1F,-2.1% (inactive)
4,Cc1ccc(CNC(=O)Nc2nnc([C@H]3C[C@H](O)[C@@H](CO)O3)s2)cc1,0.94% (inactive)
5,COC(=O)C1=C(C)N(Cc2cccc(C(F)(F)F)c2)C(=NCc2ccccc2)NC1c1ccccc1C(F)(F)F (stereo not drawn),1.05% (inactive)
6,CC(C)(C)n1ncc2c(=O)n(Cc3c(Cl)cccc3Br)cnc21,38.2% (active)
7,CC(=O)C1=C(C)N(Cc2ccc(Cl)cc2)C(=S)NC1c1ccc(F)cc1 (stereo not drawn),-0.39% (inactive)
8,CCOC(=O)/C=C/c1ccccc1O,0.06% (inactive)
9,Cn1c(=O)c2c(nc(SCCNS(=O)(=O)c3ccccc3)n2C)n(C)c1=O,1.23% (inactive)
10,O=[N+]([O-])c1cc(Cl)cc(/C=N/NC(=S)Nc2cc(S(=O)(=O)N3CCOCC3)ccc2Cl)c1O,0.47% (inactive)
11,COc1cccc(N(CC(=O)N2CCc3ccccc3C2)S(C)(=O)=O)c1,47.3% (active)
12,O=C1NC[C@H](CCCCN2CCN(CCc3ccccc3)C(=O)C2=O)N(CC2CCCCC2)C1=O,1.95% (inactive)
13,O=C(OCCN=C1NS(=O)(=O)c2ccccc21)c1cccc([N+](=O)[O-])c1,0.99% (inactive)
14,O=C(Nc1ccccc1)Nc1nnc(COc2ccccc2F)s1,49.8% (active)
15,CC1CCN(C(=O)CCNC(=O)c2ccccc2)CC1,1.29% (inactive)
16,CNC(=O)CSc1nnc(CCc2ccccc2)n1-c1ccccc1,5.04% (inactive)
17,COc1ccc(C(CNC(=O)c2cccc(S(=O)(=O)Nc3ccccc3Cl)c2)N2CCOCC2)cc1 (stereo not drawn),-1.44% (inactive)
18,COc1cccc(CN(C)C(=O)CC[C@H]2O[C@@H](n3cnc4c(NC(=O)c5ccccc5)ncnc43)[C@H](O)[C@@H]2O)c1,0.18% (inactive)
19,COc1ccccc1Cc1c(-c2ccc(Cl)cc2)nc2ccc(Cl)cn12,-1.69% (inactive)
20,CSCCC(NS(=O)(=O)c1ccc2c(c1)oc(=O)n2C)C(=O)NC1CCCc2ccccc21 (stereo not drawn),4.94% (inactive)
21,CCOC(=O)N1CCN(C(=O)C[C@H]2C[C@@]3(C(=O)OC)C(=C[C@H](C4CCCC4)O[C@@H]3C)N(Cc3ccccc3)C2=O)CC1,-1.14% (inactive)
22,O=C(C(=O)N1CCC(CNC(=O)c2cccnc2Cl)CC1)c1cccs1,1.11% (inactive)

row,Compound,activation
1,COc1ccc(C(CNC(=O)c2ccc(NS(=O)(=O)c3ccc(F)c(C)c3)cc2)N(C)C)cc1 (stereo not drawn),3.7% (inactive)
2,COC(=O)Cc1nnn2c1[C@H](C)[C@H](c1ccccc1[N+](=O)[O-])OCC2,1.43% (inactive)
3,NC(c1ccccc1)c1csc(NC(=O)Nc2cccc(C(F)(F)F)c2)n1 (stereo not drawn),57% (active)
4,COCCCn1c(SCC(=O)NC2CCCC2)nnc1-c1ccccc1,0.55% (inactive)
5,Nc1nonc1-n1nnc(C(=O)N/N=C/c2ccc(Cl)cc2)c1-c1ccc2c(c1)OCO2,133% (active)
6,CC(C)(C)CC(=O)Nc1nnc(SCC(=O)NCc2cccs2)s1,1.84% (inactive)
7,CCCN1C(=O)c2[nH]nc(-c3ccccc3)c2C1c1ccccc1 (stereo not drawn),2.41% (inactive)
8,CCCc1cc(C(=O)Nc2ccc(Cl)cn2)cs1,0.75% (inactive)
9,O=S1(=O)c2c(cccc2N2CCCC2)O[C@H](COCc2ccccc2)CN1C1CC1,0.87% (inactive)
10,CCOC(=O)N(Cc1ccccc1)C1CC1,3.18% (inactive)
11,COCCNC(=S)N(C)[C@H]1C[C@H]2c3[nH]c4ccccc4c3CCN2C[C@H]1[C@H](C)O,3.21% (inactive)
12,COc1ccc(C2(C)NC(=O)N(CC(=O)c3ccc4c(c3)OCO4)C2=O)cc1 (stereo not drawn),25.5% (inactive)
13,Cc1cc(=O)oc2c(C)c(OCC(=O)NCCc3ccc(S(N)(=O)=O)cc3)ccc12,0.73% (inactive)
14,O=C(COc1ccc(F)cc1Br)NCC1COc2ccccc2O1 (stereo not drawn),-1.29% (inactive)
15,CCOC(=O)C1=C(C(=O)OCC)C2N(Cc3ccc(C#N)cc3)c3ccccc3[C@@]23C[C@@H](C(=O)OC)N(S(=O)(=O)c2ccc(F)cc2)C3=N1 (stereo partly drawn),-0.08% (inactive)
16,CN(C(=O)CN1C(=O)NC(C)(CCc2ccccc2)C1=O)c1ccccc1 (stereo not drawn),1.03% (inactive)
17,C[C@H](O)[C@@H]1CN2CCc3ccc(-c4ccc5c(c4)OCO5)cc3[C@@H]2C[C@@H]1N(C)C(=O)C1CCCCC1,-1.03% (inactive)
18,CCOc1ccccc1NC(=S)NC(=O)CCc1ccccc1,-1.05% (inactive)
19,COCCCNC(=O)C[C@H]1C[C@@]2(C(=O)OC)C(=C[C@H](C(C)(C)C)O[C@@H]2C)N(Cc2ccc3c(c2)OCO3)C1=O,0.46% (inactive)
20,COc1ccc(OC)c(C(c2nnnn2C(C)(C)C)N2CCc3ccccc3C2)c1 (stereo not drawn),64.7% (active)
21,Cc1nc(-c2ccc(NC(=O)c3cccs3)cc2)cs1,44.8% (active)
22,CC1(C)CC(=O)C=C(c2ccccc2CO)C1=O,0.98% (inactive)

row,Compound,activation
1,CN1CCCN(C(=O)C2CCCCC2)CC1,1.26% (inactive)
2,COc1ccc(OC)c(NC(=O)CSc2nc3cccnc3n2C)c1,1.87% (inactive)
3,COc1cc(NS(=O)(=O)c2ccc(NC(=S)NC(=O)c3ccccc3)cc2)nc(OC)n1,-5.7% (inactive)
4,CC(C)C(=O)Nc1nnc(SCC(=O)N2C(C)CCCC2C)s1 (stereo not drawn),2.6% (inactive)
5,O=C(/C=C/c1ccc(F)cc1)NC(=S)NNC(=O)c1cccnc1,39.6% (active)
6,O=C(NCC(c1ccco1)N1CCc2ccccc2C1)c1ccccc1Cl (stereo not drawn),12.4% (inactive)
7,COC(=O)N1Cc2ccnnc2CC1c1ccccc1Br (stereo not drawn),0.4% (inactive)
8,CC(C)Oc1ccc(/C=N/NC(=O)c2nnn(-c3nonc3N)c2CN(C)C2CCCCC2)cc1,19.2% (inactive)
9,CC(C)(C)C(c1nc2ccccc2[nH]1)n1c(Cc2csc3ccccc23)nc2ccccc21 (stereo not drawn),0.77% (inactive)
10,O=C(Cn1cncn1)N/N=C/c1c2ccccc2cc2ccccc12,6.44% (inactive)
11,Cc1cccc(C)c1-n1c(C)cc(/C=C2\C(=O)NN(c3ccccc3)C2=O)c1C,38.3% (active)
12,COc1ccc(C(=O)CN2C(=O)NC(C)(c3ccc(C)cc3)C2=O)cc1OC (stereo not drawn),59.9% (active)
13,CCC(C)C(N=C1NS(=O)(=O)c2ccccc21)C(=O)N1CCC(C)CC1 (stereo not drawn),5.5% (inactive)
14,Cc1cccc(N(CC(=O)N2CCOCC2)S(C)(=O)=O)c1,0.3% (inactive)
15,C=CCN1C(=NC(=O)COc2ccccc2)SC2CS(=O)(=O)CC21 (stereo not drawn),2.44% (inactive)
16,CC(=O)NC1=NN(C(C)=O)C(C)(c2ccc(Cl)s2)S1 (stereo not drawn),5.71% (inactive)
17,N#Cc1ccc(-c2nc3cc(C#N)c(C#N)cc3nc2-c2ccccc2)cc1C#N,2.52% (inactive)
18,CN(c1ccccc1)S(=O)(=O)c1ccc(C(=O)NCc2cccnc2)cc1,3.27% (inactive)
19,CCCCCCn1c(CN2CCCC(C)C2)nc2c1c(=O)n(C)c(=O)n2C (stereo not drawn),0.08% (inactive)
20,COC(=O)[C@]12C[C@H](CC(=O)N3CCN(C(=O)C4CC4)CC3)C(=O)N(Cc3ccc4c(c3)OCO4)C1=C[C@H](C(C)(C)C)O[C@@H]2C,1.35% (inactive)
21,CCC(=O)Nc1nnc(S(=O)(=O)N2CCCc3ccccc32)s1,0.28% (inactive)
22,CCOc1ccc(NC(=O)N2CC=C(n3c(=O)[nH]c4ccccc43)CC2)cc1,15.9% (inactive)

row,Compound,activation
1,COCc1cc(N2CCN(C(=O)OC(C)(C)C)C[C@@H]2C)ccc1N1CCN(Cc2ccccc2)[C@H](C)C1,-1.74% (inactive)
2,Cc1ccc(CNC(=O)Cn2cnc(S(=O)(=O)N3CCCCC3)c2)o1,1.59% (inactive)
3,Cn1nc(C(F)(F)F)c(C(=O)Nc2cccc(C(F)(F)F)c2)c1SCc1ccc(Cl)cc1,11% (inactive)
4,Cc1ccccc1C(=O)N[C@H](C(=O)N1CCC[C@H]1C(=O)NCc1ccccc1)C(C)C,1.24% (inactive)
5,Cc1cc(C(F)F)n2nc(C(=O)Nc3ccc(S(=O)(=O)NC45CC6CC(CC(C6)C4)C5)cc3)nc2n1,6.82% (inactive)
6,CCOc1ncccc1C(=O)OCC(=O)c1c[nH]c2ccccc12,14.1% (inactive)
7,Fc1ccc(NC(=S)N2CCc3[nH]c4ccccc4c3C2)cc1,51.5% (active)
8,CCOc1ccc(/C=C(/NC(=O)c2ccccc2)C(=O)NCCC(=O)O)cc1,5.67% (inactive)
9,CC1CCCCC1NC(=O)CSc1nnc(N)s1 (stereo not drawn),9.77% (inactive)
10,Cc1nn(C)cc1N1C(=O)c2cccc3c(N)ccc(c23)C1=O,83.9% (active)
11,COc1ccc(S(=O)(=O)N2CCN(C(C)C(=O)Nc3ccc(C(C)C)cc3)CC2)cc1 (stereo not drawn),0.11% (inactive)
12,COc1ccc(NC(=O)c2sc(N3CCOCC3)nc2-c2ccccc2)c(OC)c1,-1.31% (inactive)
13,O=C(N[C@H](C(=O)N1CCC[C@H]1C(=O)NCCc1ccccc1Cl)c1ccccc1)c1ccccc1,57.5% (active)
14,C=CCN1CN(S(=O)(=O)c2ccc(OC)cc2)c2nc3ccccc3nc21,2.16% (inactive)
15,COc1ccc2cc(-c3[nH]ncc3CNCCn3nc(C)cc3C)ccc2c1,44% (active)
16,CCCCN1C(=O)C(CC(=O)NC(c2ccccc2)c2ccccc2)CC(C(=O)N2CCOCC2)=C1C (stereo not drawn),0.19% (inactive)
17,Cc1ccc(NC(=O)CN2C(=O)NC(C)(c3ccc(Cl)cc3)C2=O)c(Br)c1 (stereo not drawn),42.4% (active)
18,COc1ccc(Cl)cc1C(=O)NNC(=O)c1nc2nc(C)cc(C)n2n1,-0.4% (inactive)
19,NC(=O)COc1ccc(/C=N/NC(=O)C2CCCN2S(=O)(=O)c2ccc(Cl)cc2)cc1 (stereo not drawn),5.15% (inactive)
20,CN(C)c1ccc(/C=C2\NC(=S)N(Cc3ccccc3)C2=O)cc1,81.4% (active)
21,Cc1cc(C(=O)NNC(=S)Nc2ccccc2C)cs1,7.69% (inactive)
22,Cc1cccc2cc(CN(Cc3nnnn3Cc3ccccc3)C3CCCC3)c(=O)[nH]c12,12% (inactive)

# From PubChem BioAssay AID624467 (The Scripps Research Institute Molecular Screening Center, 2012)
